Here are results for two compounds from PMC8028158 (ACS Omega, 2021).

Entries after “also recorded” stand apart in the source; their conditions may differ.

The target of one test is T1, mouse TRPC6 (Mus musculus, UniProt Q61143).
T1 sequence (Q61143 1-930): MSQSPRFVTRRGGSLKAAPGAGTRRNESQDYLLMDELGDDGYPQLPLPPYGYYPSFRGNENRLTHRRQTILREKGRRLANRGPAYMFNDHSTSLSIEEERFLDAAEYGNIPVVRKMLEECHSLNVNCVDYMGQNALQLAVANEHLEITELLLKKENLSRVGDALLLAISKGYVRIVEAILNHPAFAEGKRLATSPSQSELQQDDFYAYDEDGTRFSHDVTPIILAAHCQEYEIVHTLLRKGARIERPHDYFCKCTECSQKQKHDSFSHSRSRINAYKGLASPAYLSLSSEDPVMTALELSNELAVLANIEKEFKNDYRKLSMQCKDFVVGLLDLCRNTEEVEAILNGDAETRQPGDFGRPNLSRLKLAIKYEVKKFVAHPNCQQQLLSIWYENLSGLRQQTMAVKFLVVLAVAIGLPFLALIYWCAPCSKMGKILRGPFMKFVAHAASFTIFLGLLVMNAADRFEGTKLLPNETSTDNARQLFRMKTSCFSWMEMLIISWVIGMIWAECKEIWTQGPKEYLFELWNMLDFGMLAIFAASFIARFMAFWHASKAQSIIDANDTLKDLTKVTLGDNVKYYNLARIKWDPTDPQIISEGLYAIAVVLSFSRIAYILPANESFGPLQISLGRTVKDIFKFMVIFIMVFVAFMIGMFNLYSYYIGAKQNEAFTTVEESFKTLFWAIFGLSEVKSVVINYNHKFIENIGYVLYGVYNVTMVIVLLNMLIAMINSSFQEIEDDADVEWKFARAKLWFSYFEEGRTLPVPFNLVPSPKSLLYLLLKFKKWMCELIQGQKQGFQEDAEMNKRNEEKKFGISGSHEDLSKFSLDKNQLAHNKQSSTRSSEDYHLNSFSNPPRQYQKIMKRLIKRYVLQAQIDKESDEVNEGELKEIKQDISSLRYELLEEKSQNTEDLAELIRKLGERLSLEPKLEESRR
The test is described as follows: Fluorescence Ca2+ assay, inhibition of HDM-activated TRPC6 in HEK293 cells. The following applies: HEK293 cells with stable expression of mouse TRPC6. It counts as cell-based. The procedure, abridged:
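HEK293 cells co-expressing mouse TRPC6 and the Gq/11-PLC-coupled M5 muscarinic receptor were loaded with Fluo-4. Cells were preincubated with test compound at various concentrations for 5 min, then HDM (10 μM) was added, and fluorescence was read in a microplate reader. Traces were expressed as ΔF over F0. IC50 came from a Hill fit of one experiment (N = 3).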

A further test has as its system MKN-45 cells. The test is described as follows: MTT cell viability assay, MKN-45. It counts as cell-based, human. To be noted: read-out: IC50 cell proliferation, MKN-45; 72 h, MTT. The procedure, abridged: (§1)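 Cells were seeded at 2000 per well, incubated overnight and exposed to test compound for 72 h. MTT was added for 4 h, formazan was dissolved in DMSO and absorbance was read at 570 nm. Viability was normalized to untreated wells, giving mean ± SEM of three trials. IC50 was calculated from relative survival.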

In a further test the target is T2, TRPC6 (Mus musculus, UniProt Q61143).
T2 sequence (Q61143 1-930): T1 sequence (Q61143 1-930)
The following applies: read-out: IC50 TRPC6; nonselective TRPC6 antagonist; cited from earlier work.

A further test relates to AGS cells. Nature of the test: MTT cell viability assay, AGS. It counts as cell-based, human. To be noted: read-out: IC50 cell proliferation, AGS; 72 h, MTT. A digest of the protocol: as §1

For `COc1cccc2sc(N(CCN(C)C)C(=O)c3ccc4ccccc4c3)nc12` [Compound 1r, N-(2-(dimethylamino)ethyl)-N-(4-methoxybenzo[d]thiazol-2-yl)-2-naphthamide], the “TRPC6 antagonistic potency (in words)” value on mouse TRPC6 is on record as “No in vitro potency; also recorded: no antagonistic potency”.

As for `COc1ccc(CCCOC(Cn2ccnc2)c2ccc(OC)cc2)cc1` (stereo not shown) [SKF-96365, 1H-Imidazole, 1-[2-(4-methoxyphenyl)-2-[3-(4-methoxyphenyl)propoxy]ethyl], reference compound], the values for the IC50 in the test on MKN-45 cells, on TRPC6 and with AGS cells were 15.3 µM, 4.9 µM and 37 µM, respectively.
